Activity calls are given as the source filed them. The calls are words filed in the database; no cut-off is given here.
Columns and labels:
[1] = Displacement of [3H]AMPA from AMPA receptor in rat cortical synaptosome; type: tissue-based, Brain
Procedure, shortened: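 Binding to rat cortical synaptosome membranes using 5 nM [3H]AMPA (45.5 Ci/mmol) as radioligand.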

[2] = Displacement of [3H]KAIN from KA receptor in rat cortical synaptosome; type: tissue-based, Brain
Glutamate NMDA receptor = experiment: Displacement of [3H]CGP39653 from NMDA receptor in rat cortical synaptosome; type: tissue-based, Brain
[3] = molecular target: Glutamate NMDA receptor; Grin1/Grin2b (Rattus norvegicus, UniProt P35439+Q00960); experiment: Activity at rat recombinant NR1/NR2B receptor expressed in Xenopus oocytes assessed as effect on glutamate-induced current by two voltage clamp electrophysiology; type: cell-based, Oocyte
Procedure, shortened: (§1)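 Two-electrode voltage clamp on Xenopus oocytes injected with cRNA for NR1 plus the named NR2 subunit. Holding potential −60 to −40 mV. Continuous perfusion at 23 °C with 90 NaCl, 0.5 BaCl2, 1 KCl, 0.01 EDTA, 10 HEPES (mM), pH 7.6, with 20 μM glycine present throughout. Concentration–response data from each oocyte fitted to the Hill equation; mean ± SEM of logEC50 and nH.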

[4] = molecular target: Glutamate NMDA receptor; Grin1/Grin2b (Rattus norvegicus) (UniProt P35439+Q00960); experiment: Activity at rat recombinant NR1/NR2B receptor expressed in Xenopus oocytes by two voltage clamp electrophysiology relative to glutamate; type: cell-based; details: Oocyte
Procedure, shortened: as §1, with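 “nH. Relative Imax = fitted agonist Imax / maximal glutamate response in the same recording.” for “nH.”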

[5] = molecular target: Glutamate NMDA receptor; Grin1/Grin2c (Rattus norvegicus, UniProt P35439+Q00961); experiment: Activity at rat recombinant NR1/NR2C receptor expressed in Xenopus oocytes assessed as effect on glutamate-induced current by two voltage clamp electrophysiology; type: cell-based, Oocyte; procedure, shortened: as §1
[6] = molecular target: Ionotropic glutamate receptor NMDA 1/2D (Rattus norvegicus, UniProt P35439+Q62645); experiment: Activity at rat NR1/NR2D receptor expressed in Xenopus oocytes assessed as effect on glutamate-induced current by two voltage clamp electrophysiology; type: cell-based, Oocyte; procedure, shortened: as §1
[7] = molecular target: Ionotropic glutamate receptor NMDA 1/2D (Rattus norvegicus) (UniProt P35439+Q62645); experiment: Activity at rat NR1/NR2D receptor expressed in Xenopus oocytes by two voltage clamp electrophysiology relative to glutamate; type: cell-based; details: Oocyte
Procedure, shortened: as §1, with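 “nH. Relative Imax = fitted agonist Imax / maximal glutamate response in the same recording.” for “nH.”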

[8] = molecular target: T1, Glutamate NMDA receptor; Grin1/Grin2a (Rattus norvegicus) (UniProt P35439+Q00959); experiment: Activity at rat recombinant NR1/NR2A receptor expressed in Xenopus oocytes by two voltage clamp electrophysiology relative to glutamate; type: cell-based; details: Oocyte
Procedure, shortened: as §1, with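 “nH. Relative Imax = fitted agonist Imax / maximal glutamate response in the same recording.” for “nH.”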

[9] = molecular target: T1, Glutamate NMDA receptor; Grin1/Grin2a (Rattus norvegicus); experiment: (§2) Activity at rat recombinant NR1/NR2A receptor expressed in Xenopus oocytes assessed as effect on glutamate-induced current by two voltage clamp electrophysiology; type: cell-based; details: Oocyte; procedure, shortened: as §1
[10] = molecular target: Glutamate NMDA receptor; Grin1/Grin2c (Rattus norvegicus) (UniProt P35439+Q00961); experiment: Activity at rat recombinant NR1/NR2C receptor expressed in Xenopus oocytes by two voltage clamp electrophysiology relative to glutamate; type: cell-based; details: Oocyte
Procedure, shortened: as §1, with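 “nH. Relative Imax = fitted agonist Imax / maximal glutamate response in the same recording.” for “nH.”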

[11] = molecular target: Glutamate NMDA receptor; Grin1/Grin2a (Rattus norvegicus, UniProt P35439+Q00959); experiment: as §2; type: cell-based, Oocyte; procedure, shortened: as §1

SMILES | IC50 [1] | IC50 [2] | Ki (Glutamate NMDA receptor) | EC50 [3] | Imax [4] | EC50 [5] | EC50 [6] | Imax [7] | Activity [8] | Activity [9] | Imax [10] | Imax [8] | EC50 [11]
CCCc1cnn(O)c1[C@@H](N)C(=O)O | > 100 µM | > 100 µM | 6.9 µM | 63 µM | 0.09 | – | – | – | – | – | – | – | –
CCc1cnn(O)c1[C@@H](N)C(=O)O | > 100 µM | > 100 µM | 4.4 µM | 34 µM | 0.46 | – | – | – | – | – | – | – | –
CC(C)c1cnn(O)c1[C@H](N)C(=O)O | > 100 µM | > 100 µM | > 100 µM | – | – | – | – | – | – | – | – | – | –
Cc1cnn(O)c1[C@@H](N)C(=O)O | > 100 µM | > 100 µM | 2.2 µM | 36 µM | 0.23 | – | – | – | – | – | – | – | –
N[C@H](C(=O)O)c1c(Cl)cnn1O | > 100 µM | > 100 µM | 25 µM | – | – | – | – | – | – | – | – | – | –
Cc1cnn(O)c1[C@H](N)C(=O)O | > 100 µM | > 100 µM | > 100 µM | – | – | – | – | – | – | – | – | – | –
CC(C)c1cnn(O)c1[C@@H](N)C(=O)O | > 100 µM | > 100 µM | 13 µM | – | – | – | – | – | – | – | – | – | –
N[C@@H](C(=O)O)c1c(Cl)cnn1O | – | – | 2.9 µM | 58 µM | 0.33 | – | – | – | – | – | – | – | –
N[C@H](C(=O)O)c1ccnn1O | > 100 µM | > 100 µM | > 100 µM | – | – | – | – | – | – | – | – | – | –
N[C@@H](C(=O)O)c1ccnn1O | > 100 µM | > 100 µM | 2.2 µM | 14 µM | 0.61 | – | – | – | – | – | – | – | –
CCc1cnn(O)c1[C@H](N)C(=O)O | > 100 µM | > 100 µM | > 100 µM | – | – | – | – | – | – | – | – | – | –
CCCc1cnn(O)c1[C@H](N)C(=O)O | > 100 µM | > 100 µM | > 100 µM | – | – | – | – | – | – | – | – | – | –
CCCc1cnn(O)c1C(N)C(=O)O (racemic) | > 100 µM | > 100 µM | 14 µM | 105 µM | 0.06 | 429 µM | 153 µM | 0.37 | inactive | inactive | 0.22 | – | –
Cc1cnn(O)c1C(N)C(=O)O (racemic) | > 100 µM | > 100 µM | 22 µM | – | – | – | – | – | – | – | – | – | –
NC(C(=O)O)c1ccnn1O (racemic) | > 100 µM | > 100 µM | 10 µM | 48 µM | 0.58 | 54 µM | – | – | – | – | 0.52 | 0.45 | 82 µM
CCc1cnn(O)c1C(N)C(=O)O (racemic) | > 100 µM | > 100 µM | 13 µM | 68 µM | 0.45 | 91 µM | 43 µM | 0.7 | – | – | 0.52 | 0.05 | 47 µM
NC(C(=O)O)c1c(Cl)cnn1O (racemic) | > 100 µM | > 100 µM | 2.9 µM | 149 µM | 0.29 | 255 µM | 152 µM | 0.73 | – | – | 0.55 | 0.07 | 565 µM
CC(C)c1cnn(O)c1C(N)C(=O)O (racemic) | > 100 µM | > 100 µM | 20 µM | – | – | – | – | – | – | – | – | – | –
CN[C@H](CC(=O)O)C(=O)O [N-METHYL-D-ASPARTIC ACID (NMDA)] | – | – | – | 22 µM | 0.77 | 23 µM | 8.3 µM | 0.8 | – | – | 0.73 | 0.9 | 75 µM

Reference: ChEMBL document CHEMBL1155079, “N-Hydroxypyrazolyl glycine derivatives as selective N-methyl-D-aspartic acid receptor ligands” (J Med Chem, 2008)
